# In ChEMBL document CHEMBL1129073, “Metabolically programmed polyamine analogue antidiarrheals” (J Med Chem, 1996):
# pIC50, pKi: −log10 of the molar value.
# What was measured:
# L1210 [1] = experiment: In vitro inhibition of uptake [3H]-spermidine in L1210 (murine leukemia) cells.; type: functional, cell-based, Mus musculus
# L1210 [2] = experiment: Ability to competitively inhibit uptake of radiolabeled spermidine in L1210 cells; type: functional, cell-based, Mus musculus
# Procedure, shortened: (§1)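 Murine L1210 leukemia cells in RPMI-1640 with 10% FBS and 1 mM aminoguanidine. Pellets washed in cold medium containing 1 mM SPD, dissolved in NaOH, scintillation counted. Ki from Lineweaver–Burke plots; Km(SPD) 2.1 μM; mean of ≥3 experiments.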
# L1210 [3] = experiment: Ability to competitively inhibit radioligand spermidine transport in L1210 cells; type: functional, cell-based, Mus musculus; procedure, shortened: as §1
# [4] = Effect of Chronic compound treatment on polyamine homeostasis in mouse kidney (total[N+]) at total dose of 100 mg/kg; type: ADME, organism-based; parameters: dose 100 mg/kg; conditions: in vivo
# Procedure, shortened: (§2)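 Groups of three female CD-1 mice were given 20 mg/kg/day as a single daily ip injection for 5 days (total 100 mg/kg, 215.3 μmol/kg). Mice were sacrificed 24 h after the last dose. Liver and kidney perchloric acid extracts were dansylated and run on HPLC, quantified against calibration curves. [N+] equivalents = 2[diamine] + 3[triamine] + 4[tetraamine], in nequiv/g wet weight, ±SD.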
# [5] = Effect of Chronic compound treatment on polyamine homeostasis in mouse liver(total[N+]) total dose of 100 mg/kg; type: ADME, organism-based; parameters: dose 100 mg/kg; conditions: in vivo; procedure, shortened: as §2
# [6] = Effect of Chronic compound treatment on polyamine homeostasis in mouse kidney (native[N+]) at total dose of 100 mg/kg; type: ADME, organism-based; parameters: dose 100 mg/kg; conditions: in vivo; procedure, shortened: as §2
# L1210 [7] = experiment: Growth inhibitory activity of compound on L1210 cells after 96 hours; type: functional, cell-based; conditions: Mus musculus, L1210, 96 h
# Procedure, shortened: (§3)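 Murine L1210 leukemia cells were kept in log-phase suspension in RPMI-1640 with 10% FBS, 2% HEPES-MOPS, 1 mM aminoguanidine and 1 mM L-glutamine at 37 °C under 5% CO₂. They were dosed at 0.5–1.0 × 10⁵ cells/mL with analogue in sterile water, 0.2 μm filtered. For the 96 h value, cells were reseeded at 48 h. Cells were counted electronically. IC50 is the concentration giving 50% of control growth, net of the inoculum.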
# [8] = Acute toxicity was assessed after ip administration of a single dose of 325 mg/kg to a group of 5 female CD-1 mice; type: organism-based; parameters: dose 325 mg/kg, route intraperitoneal; conditions: CD-1, mouse, in vivo
# L1210 [9] = experiment: Growth inhibitory activity of compound on L1210 cells after 48 hours; type: functional, cell-based; conditions: Mus musculus, L1210, 48 h; procedure, shortened: as §3
# [10] = Effect of Chronic compound treatment on polyamine homeostasis in mouse liver (native[N+]) total dose of 100 mg/kg; type: ADME, organism-based; parameters: dose 100 mg/kg; conditions: in vivo; procedure, shortened: as §2
# [11] = Effect of Chronic compound treatment on polyamine homeostasis in mouse kidney (native[N+]) at total dose of 90 mg/kg; type: ADME, organism-based; parameters: dose 90 mg/kg; conditions: in vivo
# Procedure, shortened: (§4)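 Groups of three female CD-1 mice were dosed at 15 mg/kg/day for 6 days (total 90 mg/kg, 208.3 μmol/kg). Mice were sacrificed 1 day after the final dose. Liver and kidney perchloric acid extracts were dansylated and analysed by HPLC against calibration standards. [N+] equivalents = 2[diamine] + 3[triamine] + 4[tetraamine], in nequiv/g wet weight, ±SD.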
# [12] = Effect of Chronic compound treatment on polyamine homeostasis in mouse liver(total[N+]) at total dose of 90 mg/kg; type: ADME, organism-based; parameters: dose 90 mg/kg; conditions: in vivo; procedure, shortened: as §4
# [13] = Effect of Chronic compound treatment on polyamine homeostasis in mouse liver (native[N+]) at total dose of 90 mg/kg; type: ADME, organism-based; parameters: dose 90 mg/kg; conditions: in vivo; procedure, shortened: as §4
# L1210 (Mus musculus) = experiment: Growth inhibitory activity of compound on L1210 cells after 96 hours; conditions: L1210, 96 h
smiles,measurement,setting,value
CCNCCCCNC1CCC(NCCCCNCC)CC1 (stereo unspecified),pKi,L1210 [1],5.46
c1cc(CNCCCCNCc2ccncc2)ccn1,pKi,L1210 [1],< 3.30
CCNCCCNC1CCC(NCCCNCC)CC1 (stereo unspecified),pKi,L1210 [1],5.10
C(CCNCCCCNC12CC3CC(CC(C3)C1)C2)CNCCCCNC12CC3CC(CC(C3)C1)C2,pKi,L1210 [2],5.70
C(CNC1CCNCC1)CNC1CCNCC1,pKi,L1210 [1],4.22
C(CCNCCC1CCNCC1)CNCCC1CCNCC1,pKi,L1210 [1],4.74
c1cc(NCCCNc2ccncc2)ccn1,pKi,L1210 [1],< 3.30
CCNCCC(O)CNCCCCNCC(O)CCNCC (stereo unspecified),pKi,L1210 [3],5.74
same,LD50,[4],5427 mg/kg
same,LD50,[5],6706 mg/kg
same,LD50,[6],3251 mg/kg
same,pIC50,L1210 [7],7.30
same,LD50,[8],325 mg/kg
same,pIC50,L1210 [9],6.22
same,LD50,[10],6118 mg/kg
CCNCCCNCCCNCCCNCC [BIS(ETHYL)NORSPERMINE],LD50,[8],325 mg/kg
CCNCCCCNCCCCNCCCCNCC [DIETHYLHOMOSPERMINE],LD50,[11],1560 mg/kg
same,LD50,[8],325 mg/kg
same,LD50,[12],7806 mg/kg
same,LD50,[13],5506 mg/kg
same,pIC50,L1210 (Mus musculus),7.30
